The target of series [1] is T1, Protein mono-ADP-ribosyltransferase PARP10 (Homo sapiens, UniProt Q53GL7).
T1 sequence (Q53GL7 whole entry): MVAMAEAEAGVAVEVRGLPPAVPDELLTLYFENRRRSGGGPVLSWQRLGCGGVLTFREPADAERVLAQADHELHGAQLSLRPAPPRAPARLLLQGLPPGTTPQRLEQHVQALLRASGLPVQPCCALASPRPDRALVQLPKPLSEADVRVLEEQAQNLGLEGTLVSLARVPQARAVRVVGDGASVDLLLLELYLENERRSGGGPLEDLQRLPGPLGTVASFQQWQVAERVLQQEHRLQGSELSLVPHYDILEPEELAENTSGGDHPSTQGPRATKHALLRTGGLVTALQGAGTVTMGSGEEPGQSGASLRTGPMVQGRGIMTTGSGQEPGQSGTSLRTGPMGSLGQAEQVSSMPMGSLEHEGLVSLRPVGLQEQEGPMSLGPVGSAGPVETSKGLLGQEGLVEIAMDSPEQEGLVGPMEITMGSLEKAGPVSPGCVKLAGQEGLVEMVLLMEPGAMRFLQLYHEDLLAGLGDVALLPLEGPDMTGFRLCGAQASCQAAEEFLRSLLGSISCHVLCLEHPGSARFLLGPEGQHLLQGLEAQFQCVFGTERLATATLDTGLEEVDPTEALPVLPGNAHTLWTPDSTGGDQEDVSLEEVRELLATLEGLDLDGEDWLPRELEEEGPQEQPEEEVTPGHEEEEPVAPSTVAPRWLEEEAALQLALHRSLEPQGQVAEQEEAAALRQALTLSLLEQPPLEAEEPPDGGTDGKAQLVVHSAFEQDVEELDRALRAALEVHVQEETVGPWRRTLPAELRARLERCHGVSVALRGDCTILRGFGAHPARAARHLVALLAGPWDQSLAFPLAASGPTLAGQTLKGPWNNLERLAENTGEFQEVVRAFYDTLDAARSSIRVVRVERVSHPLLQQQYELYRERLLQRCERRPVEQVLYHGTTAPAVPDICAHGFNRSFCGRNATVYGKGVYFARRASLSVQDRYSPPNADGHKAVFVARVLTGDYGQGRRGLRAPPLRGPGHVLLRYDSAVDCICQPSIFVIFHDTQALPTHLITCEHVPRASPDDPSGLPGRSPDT
Briefly: Inhibition of human PARP10 catalytic domain assessed as reduction in MARylation of His6-tagged SRPK2 substrate after 60 mins in presence of NAD+ by chemifluorescence assay.

The species entered for series [2] is Homo sapiens. Briefly: Selectivity ratio of IC50 for full length human PARP1 to IC50 for human PARP10 catalytic domain. In short, it runs like this: (§1)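 Selectivity ratio is the IC50 for the given PARP divided by the IC50 for PARP10 catalytic domain. IC50s came from the 6-a-NAD+ SRPK2 plate assay or, for cell-expressed PARPs, the immunoprecipitation auto-MARylation assay.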

For series [3], the species on record is Homo sapiens. The series is described as follows: Selectivity ratio of IC50 for GFP-tagged human PARP6 short isoform expressed in HEK293T cells to IC50 for human PARP10 catalytic domain. The format is cell-based. An outline of the steps: as §1
Series [4] has as its target T2, Protein mono-ADP-ribosyltransferase TIPARP (Homo sapiens, UniProt Q7Z3E1).
T2 sequence (Q7Z3E1 whole entry): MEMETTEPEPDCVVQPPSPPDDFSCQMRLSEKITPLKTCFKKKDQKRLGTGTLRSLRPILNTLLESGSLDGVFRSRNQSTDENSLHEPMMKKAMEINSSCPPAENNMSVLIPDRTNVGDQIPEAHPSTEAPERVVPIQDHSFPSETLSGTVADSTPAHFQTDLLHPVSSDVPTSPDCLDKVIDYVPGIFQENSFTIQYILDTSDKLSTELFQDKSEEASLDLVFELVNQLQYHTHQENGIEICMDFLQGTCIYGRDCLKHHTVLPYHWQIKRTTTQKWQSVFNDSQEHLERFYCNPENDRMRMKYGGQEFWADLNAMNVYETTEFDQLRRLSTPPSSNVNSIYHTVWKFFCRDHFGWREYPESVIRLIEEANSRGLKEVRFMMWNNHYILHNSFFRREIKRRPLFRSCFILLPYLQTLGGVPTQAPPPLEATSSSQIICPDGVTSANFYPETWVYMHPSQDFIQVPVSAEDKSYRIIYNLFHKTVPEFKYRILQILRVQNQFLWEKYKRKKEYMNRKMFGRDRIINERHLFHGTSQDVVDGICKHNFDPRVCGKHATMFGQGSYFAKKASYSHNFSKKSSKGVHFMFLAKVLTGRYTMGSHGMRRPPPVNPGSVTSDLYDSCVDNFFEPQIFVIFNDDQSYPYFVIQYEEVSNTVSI
The series is described as follows: Inhibition of human PARP7 assessed as reduction in MARylation of SRPK2 substrate after 60 mins in presence of 6-a-NAD+ by chemifluorescence assay. In short, it runs like this:
(§2)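 Recombinant enzyme was tested in a 96-well plate assay that monitors MARylation of the substrate SRPK2 with the clickable 6-a-NAD+.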

The target in series [5] is T3, Protein mono-ADP-ribosyltransferase PARP10 (Homo sapiens) (UniProt Q53GL7).
T3 sequence (whole entry): T1 sequence (Q53GL7 whole entry)
Briefly: Inhibition of human PARP10 catalytic domain assessed as reduction in auto-MARylation at 30 uM after 60 mins in presence of 6-a-NAD+ by chemiluminescent immunoprecipitation assay relative to control.

Series [6] is described as follows: Inhibition of GFP-tagged human PARP6 short isoform expressed in HEK293T cells assessed as reduction in auto-MARylation after 60 mins in presence of 6-a-NAD+ by chemiluminescent immunoprecipitation assay. The format is cell-based.
Series [7] in a line: Inhibition of GFP-tagged human PARP6 long isoform expressed in HEK293T cells assessed as reduction in auto-MARylation after 60 mins in presence of 6-a-NAD+ by chemiluminescent immunoprecipitation assay. It is filed as cell-based.
In series [8] the target is T3, Protein mono-ADP-ribosyltransferase PARP10 (Homo sapiens). Briefly: Inhibition of GFP-tagged human PARP10 expressed in HEK293T cells assessed as reduction in high molecular weight target protein MARylation after 3 hrs by Western blot analysis. The format is cell-based. In short, it runs like this: (§3)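 HEK293T cells transfected with GFP-PARP10 and treated with compound at 1−100 μM for 3 h. A Western blot using an ADP-ribose binding reagent detected PARP10 auto-MARylation and PARP10-mediated MARylation of high molecular weight targets.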
For orientation: In western blotting, separated proteins are transferred to a membrane and probed.

The species entered for series [9] is Homo sapiens. The series is described as follows: Selectivity ratio of IC50 for human PARP7 to IC50 for human PARP10 catalytic domain. In short, it runs like this: as §1
The species entered for series [10] is Homo sapiens. The series is described as follows: Selectivity ratio of IC50 for full length human PARP3 to IC50 for human PARP10 catalytic domain. In short, it runs like this:
as §1

In series [11] the target is T3, Protein mono-ADP-ribosyltransferase PARP10 (Homo sapiens). Briefly: Inhibition of GFP-tagged human PARP10 expressed in HEK293T cells assessed as reduction in auto-MARylation after 3 hrs by Western blot analysis. The format is cell-based. An outline of the steps: as §3
Series [12] is filed under the species Homo sapiens. The series is described as follows: Selectivity ratio of IC50 for GFP-tagged human PARP12 expressed in HEK293T cells to IC50 for human PARP10 catalytic domain. The format is cell-based. An outline of the steps: as §1
Series [13] is filed under the species Homo sapiens. The series is described as follows: Selectivity ratio of IC50 for human PARP5B catalytic domain (1 to 572 residues) to IC50 for human PARP10 catalytic domain. An outline of the steps:
as §1

The species entered for series [14] is Homo sapiens. The series is described as follows: Selectivity ratio of IC50 for full length human PARP2 to IC50 for human PARP10 catalytic domain. An outline of the steps:
as §1

Series [15] is filed under the species Homo sapiens. Briefly: Selectivity ratio of IC50 for human transmembrane domain deficient His-SUMO-tagged PARP16 expressed in Escherichia coli BL21 to IC50 for human PARP10 catalytic domain. In short, it runs like this:
as §1

Series [16] concerns the target T4, Protein mono-ADP-ribosyltransferase PARP16 (Homo sapiens, UniProt Q8N5Y8).
T4 sequence (Q8N5Y8 whole entry): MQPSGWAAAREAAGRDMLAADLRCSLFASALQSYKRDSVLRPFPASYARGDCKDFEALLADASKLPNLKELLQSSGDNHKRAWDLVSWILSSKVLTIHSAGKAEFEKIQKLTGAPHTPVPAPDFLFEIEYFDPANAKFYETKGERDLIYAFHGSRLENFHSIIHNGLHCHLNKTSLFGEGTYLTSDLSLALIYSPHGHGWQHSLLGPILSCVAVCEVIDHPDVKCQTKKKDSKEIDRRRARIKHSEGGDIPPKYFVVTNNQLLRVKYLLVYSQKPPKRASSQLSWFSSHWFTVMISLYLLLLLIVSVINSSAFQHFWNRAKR
The series is described as follows: Inhibition of human transmembrane domain deficient His-SUMO-tagged PARP16 expressed in Escherichia coli BL21 assessed as reduction in MARylation of His6-tagged SRPK2 substrate after 60 mins in presence of 6-a-NAD+ by chemifluorescence assay. In short, it runs like this: as §2

For series [17], the species on record is Homo sapiens. Briefly: Selectivity ratio of IC50 for human PARP4 BRCT-catalytic domain (1 to 572 residues) to IC50 for human PARP10 catalytic domain. In short, it runs like this: as §1
Series [18] is filed under the species Homo sapiens. Briefly: Selectivity ratio of IC50 for GFP-tagged human PARP6 long isoform expressed in HEK293T cells to IC50 for human PARP10 catalytic domain. The format is cell-based. In short, it runs like this:
as §1

For series [19], the target named is Protein mono-ADP-ribosyltransferase PARP4 (Homo sapiens, UniProt Q9UKK3). The series is described as follows: Inhibition of human PARP4 BRCT-catalytic domain (1 to 572 residues) assessed as reduction in MARylation of SRPK2 substrate after 60 mins in presence of 6-a-NAD+ by chemifluorescence assay. An outline of the steps:
as §2

The species entered for series [20] is Homo sapiens. Briefly: Selectivity ratio of IC50 for human PARP15 catalytic domain to IC50 for human PARP10 catalytic domain. An outline of the steps:
as §1

For series [21], the species on record is Homo sapiens. The series is described as follows: Selectivity ratio of IC50 for human PARP14 catalytic-WWE domain (1459 to 1801 residues) expressed in Escherichia coli BL21 to IC50 for human PARP10 catalytic domain. In short, it runs like this:
as §1

For series [22], the species on record is Homo sapiens. Briefly: Selectivity ratio of IC50 for GFP-tagged human PARP8 expressed in HEK293T cells to IC50 for human PARP10 catalytic domain. It is filed as cell-based. An outline of the steps: as §1
Series [23] in a line: Aqueous solubility of the compound. It is filed as physicochemical. The settings on record: buffer.

Protein mono-ADP-ribosyltransferase PARP4, sequence (Q9UKK3 whole entry, the tested form may be a part): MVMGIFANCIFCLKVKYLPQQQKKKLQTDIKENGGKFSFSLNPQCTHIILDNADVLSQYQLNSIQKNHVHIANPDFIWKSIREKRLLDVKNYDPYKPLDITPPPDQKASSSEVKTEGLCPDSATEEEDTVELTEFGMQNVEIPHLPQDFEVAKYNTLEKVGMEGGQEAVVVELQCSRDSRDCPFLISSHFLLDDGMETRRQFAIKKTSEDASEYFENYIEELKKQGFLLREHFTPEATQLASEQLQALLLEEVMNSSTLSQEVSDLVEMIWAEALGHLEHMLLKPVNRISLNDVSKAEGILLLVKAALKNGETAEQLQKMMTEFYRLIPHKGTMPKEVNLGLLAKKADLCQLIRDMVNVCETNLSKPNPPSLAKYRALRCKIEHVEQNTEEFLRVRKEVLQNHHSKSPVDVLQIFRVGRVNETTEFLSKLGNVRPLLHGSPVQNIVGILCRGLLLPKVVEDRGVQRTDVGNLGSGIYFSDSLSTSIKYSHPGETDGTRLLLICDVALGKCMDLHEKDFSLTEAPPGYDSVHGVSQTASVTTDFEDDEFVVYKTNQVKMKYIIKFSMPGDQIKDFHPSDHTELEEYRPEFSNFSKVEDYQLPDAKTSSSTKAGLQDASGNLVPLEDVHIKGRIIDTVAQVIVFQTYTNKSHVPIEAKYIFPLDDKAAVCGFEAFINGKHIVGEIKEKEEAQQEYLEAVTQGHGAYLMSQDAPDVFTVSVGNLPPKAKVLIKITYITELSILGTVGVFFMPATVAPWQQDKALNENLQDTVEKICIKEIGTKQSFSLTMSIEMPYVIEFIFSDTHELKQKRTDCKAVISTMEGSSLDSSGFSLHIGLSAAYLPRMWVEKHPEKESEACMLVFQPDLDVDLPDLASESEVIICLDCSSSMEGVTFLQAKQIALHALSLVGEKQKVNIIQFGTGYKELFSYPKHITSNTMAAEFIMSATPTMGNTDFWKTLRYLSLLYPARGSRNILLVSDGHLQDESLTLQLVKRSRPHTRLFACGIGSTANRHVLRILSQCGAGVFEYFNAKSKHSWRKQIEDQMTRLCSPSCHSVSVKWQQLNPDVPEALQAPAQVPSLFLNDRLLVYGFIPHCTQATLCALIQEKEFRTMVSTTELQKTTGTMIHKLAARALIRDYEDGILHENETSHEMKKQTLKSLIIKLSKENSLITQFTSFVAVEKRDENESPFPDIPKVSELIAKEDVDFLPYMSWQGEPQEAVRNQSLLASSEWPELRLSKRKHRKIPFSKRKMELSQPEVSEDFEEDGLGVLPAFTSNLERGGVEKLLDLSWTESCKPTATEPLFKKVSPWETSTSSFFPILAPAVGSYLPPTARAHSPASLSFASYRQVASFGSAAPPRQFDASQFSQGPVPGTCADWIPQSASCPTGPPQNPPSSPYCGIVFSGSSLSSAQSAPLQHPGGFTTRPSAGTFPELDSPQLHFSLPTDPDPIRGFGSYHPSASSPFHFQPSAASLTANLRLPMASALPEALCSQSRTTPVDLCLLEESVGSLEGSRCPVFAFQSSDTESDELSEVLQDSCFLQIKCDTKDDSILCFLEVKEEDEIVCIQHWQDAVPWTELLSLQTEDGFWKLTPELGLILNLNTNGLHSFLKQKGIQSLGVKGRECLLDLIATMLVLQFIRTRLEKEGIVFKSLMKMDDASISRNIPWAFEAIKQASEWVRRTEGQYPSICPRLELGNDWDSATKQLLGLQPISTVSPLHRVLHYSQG

As usually defined, the IC50 is the midpoint of a concentration-inhibition curve. Turning to `Cc1c(-c2cncc(F)c2)ccc2c1CCNC2=O`, in [1], the IC50 amounted to 2200 nM.
Turning to `O=C1NCCc2cc(Br)ccc21`, the IC50 in [1] turned out to be 17100 nM.
Still for that read-out and setting: under `O=C1NCCc2cc(-c3cccc(F)c3)ccc21` stands 1400 nM; under `Cc1c(-c2cnc3[nH]ccc3c2)ccc2c1CCNC2=O`, 710 nM.
Consider `O=C1NCCc2cc(Cc3ccccc3)ccc21`, for which the half-inhibitory concentration (IC50) in series [1] is > 50000 nM.
Same read-out and setting: under `Cc1c(-c2ccc3[nH]ccc3c2)ccc2c1CCNC2=O` stands 1100 nM.
The same measure, in the same setting: under `CC(=O)c1cccc(-c2ccc3c(c2)CCNC3=O)c1` stands 1600 nM.
A word on the inhibition: it is the relative decrease from the control value, in per cent. Consider `Cc1c(-c2ccnc(C(F)(F)F)c2)ccc2c1CCNC2=O`, for which the IC50 is 1800 nM in series [1]; 19000 nM in series [4]; > 30000 nM in [6]; > 30000 nM in [7]; 6700 nM in series [16]; > 100000 nM in series [19]. Moreover, the Ratio IC50 in the series filed under Homo sapiens [2] is > 37; in the series filed under Homo sapiens [3] it was > 10; in the series filed under Homo sapiens [9], 7; in the series listed under Homo sapiens [10] it was > 37; in the series filed under Homo sapiens [12], > 10; in the series filed under Homo sapiens [13] it was > 37. In addition, the Ratio IC50 in the series listed under Homo sapiens [14] was > 37; in the series listed under Homo sapiens [15] it was 2.5; in the series filed under Homo sapiens [17] it was > 37; in the series listed under Homo sapiens [18], > 10; in the series listed under Homo sapiens [20], 23; in the series listed under Homo sapiens [21], 22. For the same compound, the Ratio IC50 in the series listed under Homo sapiens [22] was > 10. Moreover, the inhibition was 80% in series [5], “Dose-dependent effect” in series [8] and “Dose-dependent effect” in series [11].
Regarding `O=C1NCCc2c1cccc2-c1ccccc1`, in series [1], the 50% inhibitory concentration (IC50) was found to be 35000 nM.
As to `Cc1c(-c2cncc(C(F)(F)F)c2)ccc2c1CCNC2=O`, the IC50 in series [1] worked out at 2700 nM.
Same read-out and setting: under `Cc1c(-c2cccnc2)ccc2c1CCNC2=O` stands 2500 nM.
Consider `Cc1c(-c2ccccc2)ccc2c1CCNC2=O`, for which the IC50 in series [1] is 1600 nM. For the same compound, the solubility result in [23] is recorded as “Insoluble”.
Consider `Cc1ccc2c(c1)CCNC2=O`, for which the half-inhibitory concentration (IC50) in [1] is 33100 nM.
